Sampled rows, rich in hits. Any-hit rate of the full collection: about 4%.
KCNQ1 inh: blocks the human KCNQ1 potassium channel | P51787 | 310,000 tested, 1.3% active | CHO-K1 KCNQ1, FluxOR thallium flux fluorescence; hits give high values | AID 2642 | B-score at 10 µM;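 active = compounds whose thallium flux B-score, printed positive for inhibition, exceeds three library SD while starting fluorescence stays within three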;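 note: channel opened by potassium depolarization with thallium stimulus after 20 min compound exposure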
KCNK3 inh: human KCNK3 channel inhibition, primary screen | B-score at 10 µM | O14649 | 340,000 tested, 0.84% active | CHO-KCNK3 thallium flux, FluxOR fluorescence; hits give low values;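 active = B-score under library mean minus 4 SD, starting fluorescence ratio at most library mean plus 5 SD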;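 note: more negative B-score means stronger inhibition of thallium flux through KCNK3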
Target sequence (O14649 whole entry, looked up): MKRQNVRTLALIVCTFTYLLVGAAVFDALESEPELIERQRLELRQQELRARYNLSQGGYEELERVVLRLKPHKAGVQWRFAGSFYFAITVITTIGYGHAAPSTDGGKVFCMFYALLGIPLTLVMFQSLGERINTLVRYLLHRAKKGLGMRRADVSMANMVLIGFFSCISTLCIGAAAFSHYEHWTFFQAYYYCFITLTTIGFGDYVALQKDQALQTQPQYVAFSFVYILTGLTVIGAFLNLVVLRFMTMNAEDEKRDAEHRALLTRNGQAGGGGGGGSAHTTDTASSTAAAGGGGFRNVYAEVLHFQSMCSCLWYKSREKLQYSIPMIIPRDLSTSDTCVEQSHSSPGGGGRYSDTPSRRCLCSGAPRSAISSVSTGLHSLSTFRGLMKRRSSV
PHOSPHO1 block: PHOSPHO1 (human) inhibition; Q8TCT1; recombinant PHOSPHO1, absorbance phosphatase assay; inhibition, % at 13.3 µM; 290,000 tested, 1.1% active; in the data active = inhibition above about 60%
KCNK9 inh: human KCNK9 channel inhibition | Q9NPC2 | B-score at 10 µM | AID 488922 | HEK293 KCNK9, FluxOR thallium flux fluorescence; hits give low values | 310,000 tested, 1.2% active;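 active = ratio B-score over 3 SD below the library mean, with starting fluorescence within 5 SD of its mean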;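 note: negative B-score means less thallium flux so channel inhibition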
KCNQ1 pot: human KCNQ1 channel potentiation or activation; P51787; CHO-K1 KCNQ1, thallium flux FluxOR fluorescence; hits give high values; B-score at 10 µM; 310,000 tested, 0.35% active; AID 2648;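 active = fluorescence ratio B-score, a plate-corrected score, at least three library SD, with initial intensity B-score within 5 SD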
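Assay system: CHO-K1 cells stably expressing KCNQ1; Medium: assay buffer with matched DMSO; Also added: K+/Tl+ depolarizing stimulus; Dosing: single dose; Timing: dye 90 min, compound 20 min, room temperature; Measured by: kinetic FluxOR thallium fluorescence, 10-s 1-Hz baseline, 110-s post-stimulus read; Read-out: peak-minus-minimum fluorescence over initial fluorescence, negative-control normalized, B-scored.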
hERG rescue: hERG (human) protection from proarrhythmic block; 310,000 tested, 0.51% active; CHO-hERG, FluxOR thallium flux, dofetilide IC70 present; AID 1511; activation (rescue from dofetilide block), less the hit threshold, % at 10 µM;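 active = activation above the mean of controls blocked by dofetilide plus 5 SD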;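 note: thallium influx through hERG after potassium depolarization seen as dye fluorescence rise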
Each line names hits and unclear results; the compound was inactive in the other large screens.

COc1cccc(NC(=O)c2ccccc2OCc2c(C)noc2C)c1	KCNK3 inh -11 (no result: KCNQ1 inh, PHOSPHO1 block, KCNK9 inh, KCNQ1 pot, hERG rescue)
O=C(NNC(=S)NC(=O)c1ccc(Br)cc1)c1cccc([N+](=O)[O-])c1	KCNQ1 pot 21
Cc1ccc(-c2n[nH]c(=S)n2/N=C/C=C\c2ccccc2[N+](=O)[O-])cc1	PHOSPHO1 block 92
COC(=O)c1ccc(Sc2ccccc2NS(=O)(=O)c2ccc(C)cc2)nc1	none
O=C1NC(=S)S/C1=C\c1ccc2ccccc2c1	KCNQ1 pot 49, hERG rescue 35.7
O=C(Nc1ccc(O)cc1)c1ccccc1OCc1ccccc1	none
COC(=O)c1c(NC(=S)Nc2ccc(F)cc2[N+](=O)[O-])sc2c1CCCCC2	KCNQ1 pot 10, hERG rescue 6.4
O=C(Nc1nccs1)c1c(O)c2cccc3c2n(c1=O)CCC3	KCNQ1 inh 6 (no result: KCNK3 inh)
O=C(NC1CCCCC1)c1cc(Cl)nc2ccccc12	none
CCOC(=O)CNC1CC(=O)N(c2cccc(Cl)c2)C1=O (stereo unspecified)	hERG rescue 5.3
O=C(NC1(C(F)(F)F)C(=O)Nc2c1c(=O)[nH]c(=O)n2Cc1ccccc1)c1ccco1 (stereo unspecified)	none
O=C(COc1ccc2ccccc2c1)NCCc1ccc2c(c1)OCCO2	none
CN1C(=O)C(CC(=O)NC2CCCCC2)SC1=Nc1ccccc1 (stereo unspecified)	none
COC(=O)c1ccc(CSc2nnc(Nc3ccc(OC)cc3)s2)o1	PHOSPHO1 block 71
CCOc1ccc(S(=O)(=O)NCCCl)cc1	none
CCN(CC)c1ccc(/C=N/NC(=S)NC)c(O)c1	none
CC(C)(C)C1=Nn2c(nnc2-c2ccccn2)SC1	PHOSPHO1 block 63
CC(C)c1c(C(=O)N/N=C/c2ccc3c(c2)OCO3)nnn1-c1nonc1N	none
CC1=CS(=O)(=O)CC1Sc1ncn[nH]1 (stereo unspecified)	hERG rescue 4.7
CC(C)(C)c1cc(CCC(=O)NNC(=S)NC(=O)c2ccccc2)cc(C(C)(C)C)c1O	KCNQ1 pot 36
O=C(Nc1ccn(Cc2ccc(Cl)cc2)n1)c1ccccc1	none
COc1cc(Br)cc2cc(C(=O)N3CCOCC3)c(=O)oc12	none
CC(=O)c1ccc(NC(=O)CCCN2C(=O)COc3ccc(C)cc32)cc1	PHOSPHO1 block 70
Cc1cccc(CSc2nc3c(cc2C#N)CCC3)c1	none
Cc1ccc(Cc2c[nH]c(=S)s2)cc1	KCNQ1 pot 38, hERG rescue 27
CC(C)(C)C(=O)NC(=S)NNC(=O)C(c1ccccc1)c1ccccc1	KCNQ1 pot 31
C(=C\c1ccncc1)/c1ccccc1	none
CCCCNC(=O)c1ccc(NC(=O)C2CCCO2)cc1 (stereo unspecified)	hERG rescue 40
COc1ccc(Nc2nnc(SCC3CCCCO3)s2)cc1 (stereo unspecified)	none
N/C(=N\OC(=O)CC(c1ccccc1)c1ccccc1)c1cccnc1	hERG rescue 4.6
COc1ccc(NC2CCCN(C(=O)CCc3scnc3C)C2)cc1 (stereo unspecified)	none
C=C(C)c1cccc(C(C)(C)NC(=O)NCc2cccnc2)c1	none
CCOc1ccccc1NC(=O)CSc1nnc(CNC(=O)c2ccccc2F)o1	none
Cc1cccc(N2C(=O)CC(Sc3ncn[nH]3)C2=O)c1 (stereo unspecified)	none
CCn1c(-c2cc3ccccc3cc2O)n[nH]c1=S	PHOSPHO1 block 92
Cc1sc2nc(CC(=O)N3CCCC3)[nH]c(=O)c2c1C	none
OCCCc1nc2n(n1)C(c1ccccc1Cl)C=C(c1cccs1)N2 (stereo unspecified)	KCNK3 inh -10
CCn1c(SCc2nc3ccccc3[nH]2)nnc1-c1ccncc1	none
CC(=O)c1ccc(OCC(O)COc2ccc(C(C)=O)cc2)cc1	hERG rescue 4.9
Cc1ccc(-n2c(-c3cc(-c4ccco4)[nH]n3)n[nH]c2=S)c(Br)c1	KCNQ1 inh 6
CC(C)(C)CC(=O)Nc1ccccc1N1CCN(c2ccccc2)CC1	none
COc1ccc(NC(=O)CN2CCOCC2)cc1	hERG rescue 7.0
CCn1c(SCC(=O)c2cccs2)nnc1-c1cccs1	PHOSPHO1 block 70.5
